Results gathered from unrelated publications.
Lines come from different studies, so protocols differ. Values after ≈ are worked out from the molar mass of the structure shown.
Organism: Enterococcus faecalis

SMILES | effect on | method | strain | concentration | time | measurement | result
CC1(C)S[C@@H]2[C@H](NC(=O)[C@H](N)c3ccccc3)C(=O)N2[C@H]1C(=O)O | microbial growth | agar dilution | ATCC29212 | 26.93 µM | – | inhibition | 100%
Cc1cc(C)n(C(=O)c2ccc(-n3c(C)ccc3C)cc2)n1 | microbial growth | broth dilution | ATCC14506 | – | 18 h | MIC | 125 mg/L (≈ 426 µM)
COc1cccc(-c2nc3ccc(C)cc3[nH]2)c1 | microbial growth | broth dilution | ATCC29212 | – | – | MIC | 128 mg/L (≈ 537 µM)
O=C(O)CN(CCN(CC(=O)O)CC(=O)O)CC(=O)O | microbial killing | – | OG1RF | – | – | MBC | 500 µM (≈ 146 µg/mL)
CCn1cc(C(=O)O)c(=O)c2cc(F)c(N3CCNCC3)cc21 | microbial killing | broth dilution | NCTC12697 | – | – | MBC | 4 µM (≈ 1.28 µg/mL)
Clc1ccc(-c2nc3ccccc3[nH]2)c(Cl)c1 | microbial growth | broth dilution | ATCC29212 | – | – | MIC | 64 mg/L (≈ 243 µM)
c1ccc(CN(CCN(Cc2ccccn2)Cc2ccccn2)Cc2ccccn2)nc1 | microbial killing | – | OG1RF | – | – | MBC | > 2000 µM
CSc1ccc(-c2nc3ccc(C)cc3n2Cc2ccccc2)cc1 | microbial growth | broth dilution | ATCC29212 | – | – | MIC | 128 mg/L (≈ 372 µM)
Cc1ccc(C)n1-c1ccc(-c2nnc(-c3c(Cl)cccc3Cl)[nH]2)cc1 | microbial growth | broth dilution | ATCC14506 | – | 18 h | MIC | 8 mg/L (≈ 20.9 µM)
CN[C@H](CC(C)C)C(=O)N[C@H]1C(=O)N[C@@H](CC(N)=O)C(=O)N[C@H]2C(=O)N[C@H]3C(=O)N[C@H](C(=O)N[C@H](C(=O)O)c4cc(O)cc(O)c4-c4cc3ccc4O)[C@H](O)c3ccc(c(Cl)c3)Oc3cc2cc(c3O[C@@H]2O[C@H](CO)[C@@H](O)[C@H](O)[C@H]2O[C@H]2C[C@](C)(N)[C@H](O)[C@H](C)O2)Oc2ccc(cc2Cl)[C@H]1O | microbial killing | broth dilution | NCTC12697 | – | – | MBC | 16 µM (≈ 23.2 µg/mL)
